Results from article PMC11302324 (RSC Advances, 2024).

Legend:
[1] = tested on: hepatocellular carcinoma (HepG-2); experiment: In vitro cytotoxicity, MTT assay; assay type: cell-based; settings: Homo sapiens, HepG2, read-out: In vitro cytotoxicity IC50 HePG2
How it was run: (§1)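 Cells seeded at 1×10^5 cells per ml and grown 24 h at 37 °C to a monolayer, then washed twice. Two-fold dilutions of test compound in RPMI with 2% serum; medium-only control wells; doxorubicin positive control. Morphology checked, then MTT stock (5 mg ml⁻¹ in PBS) added and incubated 1-5 h (37 °C, 5% CO₂). Formazan dissolved in DMSO; OD 560 nm minus 620 nm; mean of three determinations; one-way ANOVA.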

[2] = tested on: colorectal carcinoma (HCT-116); experiment: In vitro cytotoxicity, MTT assay; assay type: cell-based; settings: Homo sapiens, HCT-116, read-out: In vitro cytotoxicity IC50 HCT-116
How it was run: as §1

[3] = tested on: prostate carcinoma (PC-3); experiment: In vitro cytotoxicity, MTT assay; assay type: cell-based; settings: Homo sapiens, read-out: In vitro cytotoxicity IC50 PC-3
How it was run: as §1

[4] = tested on: HepG-2, PC-3, and HCT-116 cell lines; experiment: In vitro cytotoxicity, MTT assay, stated for the three cell lines together; assay type: cell-based, human
How it was run: as §1

[5] = target: CK2 kinase (Homo sapiens, UniProt P68400); experiment: CK2 kinase enzyme inhibitory assay; assay type: biochemical
CK2 kinase, sequence (P68400 whole entry): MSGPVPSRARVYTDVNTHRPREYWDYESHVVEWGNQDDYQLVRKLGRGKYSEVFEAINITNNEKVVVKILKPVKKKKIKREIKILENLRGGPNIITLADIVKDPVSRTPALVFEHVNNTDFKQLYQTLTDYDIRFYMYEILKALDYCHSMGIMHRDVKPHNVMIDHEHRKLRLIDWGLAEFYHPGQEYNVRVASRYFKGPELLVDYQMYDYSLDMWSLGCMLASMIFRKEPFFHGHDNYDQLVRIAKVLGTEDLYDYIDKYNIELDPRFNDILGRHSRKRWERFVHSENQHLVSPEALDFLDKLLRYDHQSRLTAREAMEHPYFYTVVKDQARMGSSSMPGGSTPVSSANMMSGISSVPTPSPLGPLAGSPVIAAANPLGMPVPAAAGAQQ

Compound	IC50 [1] [µM]	IC50 [2] [µM]	IC50 [3] [µM]	cytotoxicity towards three cell lines (in words) [4]	IC50 [5] [µM]	activity against CK2 kinase (in words) ([5]; compared with 5b)
COC(=O)CNC(=O)CNC(=O)COc1ccc2c(C)cc(=O)oc2c1 [Compound 7a, Methyl 2-{2-[2-[(4-methyl-2-oxo-2H-chromen-7-yl)oxy]acetamido]acetamido}acetate]	174 ± 3.4	137 ± 2.4	172.3 ± 1.4			
COC(=O)[C@@H](CC(C)C)NC(=O)CNC(=O)CNC(=O)COc1ccc2c(C)cc(=O)oc2c1 [Compound 9b, (R)-Methyl4-methyl-2-{2-{2-{2-[(4-methyl-2-oxo-2H-chromen-7-yl)oxy]acetamido}acetamido}acetamido}pentanoate]	298.8 ± 0.3	169.1 ± 0.3	85.5 ± 0.4	relatively weak cytotoxicity		
COC(=O)[C@H](CC(C)C)NC(=O)COc1ccc2c(C)cc(=O)oc2c1 [Compound 5b, (S)-Methyl-4-methyl-2-{2-[(4-methyl-2-oxo-2H-chromen-7-yl)oxy]acetamido}pentanoate]	42.16 ± 0.3	35.1 ± 2.8	59.7 ± 4.2		0.117 ± 0.005	
COC(=O)[C@@H](NC(=O)CNC(=O)COc1ccc2c(C)cc(=O)oc2c1)c1ccccc1 [Compound 7c, (S)-Methyl2-{2-{2-[(4-methyl-2-oxo-2H-chromen-7-yl)oxy]acetamido}acetamido}-2-phenylacetate]	34.1 ± 4.2	16 ± 4.1	16.1 ± 4.6		0.461 ± 0.02	less active
COc1cccc2c1C(=O)c1c(O)c3c(c(O)c1C2=O)C[C@@](O)(C(=O)CO)C[C@@H]3O[C@H]1C[C@H](N)[C@H](O)[C@H](C)O1 [Doxorubicin, reference compound]	108 ± 0.6	61.01 ± 0.3	57.3 ± 0.6			
COC(=O)[C@@H](NC(=O)COc1ccc2c(C)cc(=O)oc2c1)c1ccccc1 [Compound 5c, (S)-Methyl 2-{2-[(4-methyl-2-oxo-2H-chromen-7-yl)oxy]acetamido}-2-phenylacetate]	154 ± 2.1	124 ± 4.4	174 ± 1.8			
Cc1cc(=O)oc2cc(OCC(=O)NCC(=O)NN)ccc12 [Compound 6, N-(2-Hydrazinyl-2-oxoethyl)-2-[(4-methyl-2-oxo-2H-chromen-7-yl)oxy]acetamide]	168 ± 4.4	171 ± 4.2	168 ± 4.3			
